Where “and” joins values, the source holds several entries; their conditions need not be identical. Equal entries are not always repeated.
Test system: HEK-293T
Test: Multiplex assay against HEK293T
Format: toxicity, cell-based
Conditions: human
Summary of the method: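 Live cells were stained at seeding with Hoechst33342, BioTracker Green Microtubule Cytoskeleton Dye, MitoTracker Red and Annexin V Alexa Fluor 680, then imaged on a CQ1 microscope at 37°C and 5% CO2 after compound addition. CellPathfinder machine-learning gating split cells into Hoechst high-intensity objects or normal cells. Normal cells were split into healthy, pyknosed or fragmented nuclei, and pyknosed cells into mitotic or apoptotic. Tubulin, mitochondrial-mass and membrane-permeability phenotypes are per cents of healthy-nucleus cells.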

[1] = 12 h, 1 µM, compound concentration 1 uM
[2] = 12 h, 10 µM, compound concentration 10 uM
[3] = 24 h, 1 µM, compound concentration 1 uM
[4] = 24 h, 10 µM, compound concentration 10 uM
[5] = 48 h, 1 µM, compound concentration 1 uM
[6] = 48 h, 10 µM, compound concentration 10 uM

**Q.** What does the source list for Cc1cc(NC(=O)NCCN2CCC(O)(Cc3ccccc3)CC2)c2ccccc2n1 [PALOSURAN]?
**A.** Population Apoptotic (%) [1]: 36% and 48%; Population Fragmented Nuclei (%) [1]: 7% and 9%; Population Healthy Nuclei (%) [1]: 77% and 81%; Population Hoechst High Intensity Objects (%) [1]: 6% and 9%; Population Membrane Permeable-Phenotype (%) [1]: 0%; Population Mitochondria Different-Phenotype (%) [1]: 42% and 57%; Population Mitotic Cells (%) [1]: 63% and 52%; Population Normal (%) [1]: 93% and 90%; Population Pyknosed Nuclei (%) [1]: 14% and 8%; Population Tubulin-Different-Phenotype (%) [1]: 25% and 26%; Total Cell Count [1]: 373 and 326; Population Apoptotic (%) [2]: 38% and 61%; Population Fragmented Nuclei (%) [2]: 5%; Population Healthy Nuclei (%) [2]: 81% and 75%; Population Hoechst High Intensity Objects (%) [2]: 8%; Population Membrane Permeable-Phenotype (%) [2]: 0%; Population Mitochondria Different-Phenotype (%) [2]: 53% and 76%; Population Mitotic Cells (%) [2]: 61% and 38%; Population Normal (%) [2]: 91%; Population Pyknosed Nuclei (%) [2]: 12% and 18%; Population Tubulin-Different-Phenotype (%) [2]: 41% and 42%; Total Cell Count [2]: 461 and 346; Population Apoptotic (%) [3]: 17% and 46%; Population Fragmented Nuclei (%) [3]: 9% and 10%; Population Healthy Nuclei (%) [3]: 78% and 76%; Population Hoechst High Intensity Objects (%) [3]: 6% and 4%; Population Membrane Permeable-Phenotype (%) [3]: 0%; Population Mitochondria Different-Phenotype (%) [3]: 24% and 45%; Population Mitotic Cells (%) [3]: 82% and 53%; Population Normal (%) [3]: 93% and 95%; Population Pyknosed Nuclei (%) [3]: 11% and 13%; Population Tubulin-Different-Phenotype (%) [3]: 19% and 14%; Total Cell Count [3]: 511 and 343; Population Apoptotic (%) [4]: 35% and 51%; Population Fragmented Nuclei (%) [4]: 8% and 7%; Population Healthy Nuclei (%) [4]: 79% and 83%; Population Hoechst High Intensity Objects (%) [4]: 4% and 6%; Population Membrane Permeable-Phenotype (%) [4]: 0%; Population Mitochondria Different-Phenotype (%) [4]: 43% and 64%; Population Mitotic Cells (%) [4]: 64% and 48%; Population Normal (%) [4]: 95% and 93%; Population Pyknosed Nuclei (%) [4]: 11% and 9%; Population Tubulin-Different-Phenotype (%) [4]: 32% and 26%; Total Cell Count [4]: 598 and 396; Population Apoptotic (%) [5]: 19% and 32%; Population Fragmented Nuclei (%) [5]: 15% and 13%; Population Healthy Nuclei (%) [5]: 79% and 81%; Population Hoechst High Intensity Objects (%) [5]: 3%; Population Membrane Permeable-Phenotype (%) [5]: 1% and 0%; Population Mitochondria Different-Phenotype (%) [5]: 16% and 24%; Population Mitotic Cells (%) [5]: 80% and 67%; Population Normal (%) [5]: 96%; Population Pyknosed Nuclei (%) [5]: 5%; Population Tubulin-Different-Phenotype (%) [5]: 12% and 15%; Total Cell Count [5]: 938 and 552; Population Apoptotic (%) [6]: 29% and 41%; Population Fragmented Nuclei (%) [6]: 15% and 9%; Population Healthy Nuclei (%) [6]: 75% and 84%; Population Hoechst High Intensity Objects (%) [6]: 5% and 4%; Population Membrane Permeable-Phenotype (%) [6]: 0%; Population Mitochondria Different-Phenotype (%) [6]: 34% and 42%; Population Mitotic Cells (%) [6]: 70% and 58%; Population Normal (%) [6]: 94% and 95%; Population Pyknosed Nuclei (%) [6]: 8% and 6%; Population Tubulin-Different-Phenotype (%) [6]: 17% and 19%; Total Cell Count [6]: 874 and 570
